Test results taken from ChEMBL document CHEMBL1124778, “Synthesis and biological evaluation of prodrugs of zidovudine” (J Med Chem, 1990).
pIC50: −log10 of the molar value.

Experiments:
[1] = system: Human immunodeficiency virus 1; assay: Evaluated in vitro for the concentration required to produce 50% inhibition of replication of HIV-1; format: functional, organism-based
[2] = In vitro time required for 50% hydrolysis at 37 degree Celsius upon incubation in rat hepatic microsomes; format: functional; conditions: Liver
Procedure, shortened: (§1)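 Ester (10 mg/mL DMSO stock, diluted 1:100) incubated at 37 °C in human plasma or in rat hepatic microsomes (15.5 mg protein/mL solution). Samples taken over 0–4 h and quenched in ice-cold methanol. Remaining ester quantified by reverse-phase HPLC. t1/2 = time to 50% hydrolysis.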

[3] = In vitro time required for 50% hydrolysis at 37 degree Celsius upon incubation in human plasma; format: functional, cell-free; procedure, shortened: as §1
[4] = Evaluated for Partition coefficient in n-octanol and phosphate buffer pH 7.4; format: physicochemical; conditions: octanol/water
Procedure, shortened: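 Ester solutions in n-octanol equilibrated with phosphate buffer (0.2 M, pH 7.4) at room temperature. Partition coefficient derived from the distribution between the two phases.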

H9 = assay: Evaluated in vitro for the concentration required to produce 50% inhibition of proliferation of H9 lymphocytes; format: functional, cell-based; conditions: Homo sapiens
Procedure, shortened: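 H9 lymphoblastoid cells grown in RPMI 1640 with 15% FBS, penicillin/streptomycin and 2 mM L-glutamine at 37 °C under 5% CO2. Viability read by trypan blue dye exclusion. IC50 taken as the concentration giving 50% inhibition of proliferation.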

Row | Compound | pIC50 [1] | T1/2 [2] [min] | T1/2 [3] [min] | PC [4] | pIC50 (H9)
1 | Cc1cn([C@H]2C[C@H](N=[N+]=[N-])[C@@H](COC(=O)C(N)Cc3ccc(O)cc3)O2)c(=O)[nH]c1=O.O=C(O)C(F)(F)F (stereo partly drawn) | 6.96 | 5 | 60 | 0.94 | 3.52
2 | Cc1cn([C@H]2C[C@H](N=[N+]=[N-])[C@@H](CO)O2)c(=O)[nH]c1=O [ZIDOVUDINE] | 6.92 |  |  | 1.2 | 3.82
3 | Cc1cn([C@H]2C[C@H](N=[N+]=[N-])[C@@H](COC(=O)C(N)Cc3ccccc3)O2)c(=O)[nH]c1=O.O=C(O)C(F)(F)F (stereo partly drawn) | 6.96 | 30 | 20 | 3.3 | 3.46
4 | Cc1cn([C@H]2C[C@H](N=[N+]=[N-])[C@@H](COC(=O)C(N)CCCCN)O2)c(=O)[nH]c1=O.O=C(O)C(F)(F)F (stereo partly drawn) |  | 14 | 30 | 0.01 | 3.52
5 | Cc1cn([C@H]2C[C@H](N=[N+]=[N-])[C@@H](COC(=O)CN3CCOCC3)O2)c(=O)[nH]c1=O |  | 28 | 12 | 2.2 | 3.49
6 | Cc1cn([C@H]2C[C@H](N=[N+]=[N-])[C@@H](COC(=O)c3cccnc3)O2)c(=O)[nH]c1=O |  | 30 | 10 | 1.6 | 
7 | Cc1cn(C2CC(N=[N+]=[N-])C(COC(=O)CCC(N)C(=O)O)O2)c(=O)[nH]c1=O (stereo not drawn) |  | 30 | 70 | 0.12 | 3.49
8 | Cc1cn([C@H]2C[C@H](N=[N+]=[N-])[C@@H](COC(=O)C3=CN(C)C=CC3)O2)c(=O)[nH]c1=O | 7.30 | 110 | > 240 | 7.2 | 3.47
9 | CCC(C)C(N)C(=O)OC[C@H]1O[C@@H](n2cc(C)c(=O)[nH]c2=O)C[C@@H]1N=[N+]=[N-].O=C(O)C(F)(F)F (stereo partly drawn) | 7.00 | 19 | > 240 | 10.3 | 3.60
10 | CC1=C(/C=C/C(C)=C/C=C/C(C)=C/C(=O)OC[C@H]2O[C@@H](n3cc(C)c(=O)[nH]c3=O)C[C@@H]2N=[N+]=[N-])C(C)(C)CCC1 | 6.70 | 60 | 120 | 17.9 | 4.60
